Bioassay records (PubChem BioAssay)
Sampled rows, rich in hits. Any-hit rate of the full collection: about 1.8%.
M5 antag: blocks acetylcholine activation of human M5 receptor; actives 0.59% (n = 360,000); CHO-hM5 cells, Fluo-8 calcium fluorescence, ACh EC80; inhibition, % at 3 µM; P08912;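 active = inhibition above a per-plate cutoff, the mean of that plate's test compounds plus 3 SD, cut at about 27% in these data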
Target sequence (P08912 whole entry, looked up): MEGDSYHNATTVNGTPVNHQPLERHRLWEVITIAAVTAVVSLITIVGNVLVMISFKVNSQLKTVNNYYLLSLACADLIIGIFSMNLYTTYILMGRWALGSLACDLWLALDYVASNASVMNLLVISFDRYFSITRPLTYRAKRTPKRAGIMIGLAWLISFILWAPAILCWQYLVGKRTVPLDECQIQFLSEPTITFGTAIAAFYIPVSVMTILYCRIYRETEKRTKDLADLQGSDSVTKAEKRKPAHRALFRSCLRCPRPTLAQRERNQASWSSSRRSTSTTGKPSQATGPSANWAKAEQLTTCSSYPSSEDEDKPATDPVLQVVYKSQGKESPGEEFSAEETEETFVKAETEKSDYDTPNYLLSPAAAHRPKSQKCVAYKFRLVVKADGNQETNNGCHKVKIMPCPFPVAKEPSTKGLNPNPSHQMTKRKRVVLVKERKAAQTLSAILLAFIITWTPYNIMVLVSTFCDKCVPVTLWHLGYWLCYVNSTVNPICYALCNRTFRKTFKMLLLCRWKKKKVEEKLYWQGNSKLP
M4 PAM: CHRM4 positive allosteric modulation; activation, % at 3 µM; AID 624126; P08173; CHO-K1 hM4/Gqi5, Fluo-8 calcium fluorescence, ACh EC20; 0% = ACh EC20, 100% = maximal ACh; actives 0.4% (n = 360,000);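 active = activation above its plate's cutoff, the mean activation of sample wells plus 3 SD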
CHRM5 agonist: CHRM5 agonism in calcium assay; P08912; CHO-K1 hM5 cells, Fluo-8 calcium fluorescence; 0% DMSO wells, 100% maximal acetylcholine response; activation, % at 3 µM; actives 0.19% (n = 360,000);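 active = activation above the run's mean over test compounds plus 3 SD, cut at about 23% in these data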;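 note: signal is peak over basal fluorescence ratio across the kinetic read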
M5 PAM: CHRM5 positive allosteric modulation. CHO-K1 hM5, Fluo-8 calcium, ACh EC20 PAM; 0% = ACh EC20, 100% = ACh EC100. activation, % at 3 µM. actives 0.3% (n = 360,000). AID 624038;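 active = activation above the run cutoff, the mean activation of all test compounds plus 3 SD, cut at about 18% in these data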
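system = human M5 receptor in CHO-K1 cells | reagent = EC20 acetylcholine as agonist stimulus | compound dosing = single-point, 3 µM nominal | incubation = Fluo-8 loading 80 min at 37 °C plus 30 min room temperature | detection = Fluo-8 calcium dye fluorescence, kinetic read | benchmarks = low control EC20 acetylcholine (0%), high control EC100 acetylcholine (100%)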
CHRM4 agonist: CHRM4 agonism in calcium assay. activation, % at 3 µM. actives 0.14% (n = 360,000). CHO-K1 hM4/Gqi5, Fluo-8 calcium fluorescence; vehicle 0%, full acetylcholine response 100%. P08173. AID 624127;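 active = activation above the run mean over all test wells plus 3 SD, cut at about 32% in these data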;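 note: peak over basal fluorescence ratio per well then scaled between controls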
M4 antag: blocks acetylcholine activation of human M4 receptor; P08173; CHO-hM4 cells, ACh EC80, Fluo-8 calcium fluorescence; inhibition, % at 3 µM; actives 0.73% (n = 360,000); AID 624125;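 active = inhibition above its plate's cutoff, the mean inhibition of sample wells plus 3 SD, cut at about 27% in these data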
Each line names hits and unclear results; the compound was inactive in the other large screens; ! = not confirmed by another sample.

COC(=O)/C=C/COc1ccccc1[N+](=O)[O-]	M4 PAM 18
CCOC(=O)N1CCN(C(=O)c2cc(OC)cc(OC)c2)CC1	none
NS(=O)(=O)c1cc(C(=O)OCC(=O)N2CCc3ccccc3C2)ccc1Cl	none
O=C(NCc1ccco1)c1nnc(Cc2ccc(F)cc2)o1	none
COCCNC(=O)C1(C)CCCN(C(=O)c2cccc3ccccc23)C1 (stereo not given)	M5 antag 29.7
CCn1c2ccccc2c2nnc(SCCN3CCCCC3)nc21	M4 antag 28
CC(C)C(O)(C#CCN1CCCC1)c1ccccc1 (stereo not given)	M5 antag 58, M4 antag 46
CCOC(=O)CN(C(=O)CNC(=O)c1ccco1)C(C(=O)NC1CCCCC1)c1cccnc1 (stereo not given)	none
COc1cc(OC)c(C2C(C#N)=C(N)Oc3cc(C)n(CCCN4CCOCC4)c(=O)c32)cc1OC (stereo not given)	none
CCNC(=O)C1(c2ccccc2)CCCC1	none
CN1CCN(c2ncnc3c2ncn3[C@H]2CN(Cc3ccc(C(=O)O)cc3)C[C@@H](CO)O2)CC1	M4 PAM 18.3
Cc1noc(C)c1CSCC(=O)Nc1cccc(C(F)(F)F)c1	none
O=[N+]([O-])c1ccc(S(=O)(=O)Nc2ccncc2)cc1	none
CC1(c2ccc([N+](=O)[O-])cc2)NC(=O)NC1=O (stereo not given)	none
C/C(=N\NC(=S)NC(C)C)c1ccc(Cl)s1	M4 antag 27.3
CN(Cc1ccc2ccccc2c1)C(=O)c1ccc(C(F)(F)F)cc1	M5 antag 27
CC1(C(=O)NS(=O)(=O)c2ccc(C#N)cc2)CCN1C(=O)C1(c2ccccc2)CCCC1 (stereo not given)	M4 PAM 18
CC(=O)c1sc(Nc2ccccc2)nc1C	none
CCCc1nc2ccccc2c(=O)n1CC(=O)c1ccc(F)cc1	none
NC(N)=N/N=C/c1c(Cl)cccc1Cl	CHRM5 agonist 29!
Cc1cccc(C)c1NC(=O)CNC(=O)CNC(=O)c1ccc2c(c1)OCO2	M4 PAM 23
COc1ccc(C(O)c2nc(-c3ccc(N(C)C)cc3)cs2)cc1 (stereo not given)	CHRM4 agonist 38
COc1ccccc1OCC(=O)NC1CC(C)(C)NC(C)(C)C1	none
Cc1cc(C)n2nc(S(=O)(=O)NC(C)(C)C)nc2n1	M5 PAM 19
N#Cc1ccc(N2CCN(C(=O)c3cccc(F)c3)CC2)c(F)c1	M4 PAM 16.3
Cc1ccsc1C(=O)N(C)C1CCS(=O)(=O)C1 (stereo not given)	none
COC(=O)CCCCNC(=O)Nc1ccccc1	M5 PAM 23
C[C@@H]1CN([C@H](C)CO)C(=O)CCCn2nncc2CO[C@H]1CN(C)Cc1ccc(Oc2ccccc2)cc1	M4 antag 37
CCOC(=O)c1cc(-c2cccs2)[nH]n1	none
Cc1cccc(C)c1NC(=O)C(c1ccc(C#N)cc1)n1c(=O)c(-c2ccccc2)nc2ccccc21 (stereo not given)	M4 PAM 23
O=C(NCc1ccccc1)NC1(C(=O)N2CCOCC2)CCCCC1	M5 PAM 42
CCCN(CC(=O)Nc1ccc(F)c(F)c1F)C(=O)C1CC(=O)N(Cc2ccccc2)C1 (stereo not given)	M4 PAM 21
COc1ccc(NC(=O)C2(N(C(=O)Cn3nnnc3N)c3ccc(OC)cc3)CCCCC2)cc1	none
Cn1c(N)c(C(=O)CSc2nc3ccccc3c(=O)n2CCCN2CCOCC2)c(=O)n(C)c1=O	none
NC(=S)NNc1ccnc2cc(Cl)ccc12	none
O=C(/C=C/c1cn(-c2ccccc2)nc1-c1ccccc1)Nc1ccc(C(=O)O)cc1	M4 antag 71
Cc1c(CCOC(=O)C23CC4CC(CC(C)(C4)C2)C3)sc[n+]1Cc1ccccc1	M5 antag 98, M4 antag 69
CCN1C(=O)N/C(=C/c2cc(C)n(Cc3ccccc3)c2C)C1=O	none
CCc1nc2ccc(C(=O)NCCCn3ccnc3)cn2c1N(C)Cc1cccs1	none
CC1CCCC(C)N1C(=O)COC(=O)CCC1CCCC1 (stereo not given)	none
CCCN1CCN(CCCNC(=O)c2ccc(NC(=O)C3=C(C)OCCS3)cc2)CC1	none
COc1ccc(CC(N)c2csc(Nc3cccc(OC)n3)n2)cc1 (stereo not given)	none
N=c1c2ccccc2nc2n1CCCCCCCCCCC2	CHRM4 agonist 33.8
Cc1sc2ncnc(NCC(O)c3ccccc3)c2c1C (stereo not given)	none
S=C1N(c2ccccc2)C(c2ccc(Cl)cc2)N2CCCN12 (stereo not given)	M4 antag 42.0
COc1cccc(N2CC(C(=O)Nc3nnc(SCCC4OCCO4)s3)CC2=O)c1 (stereo not given)	M5 antag 31
CCCCNc1c(-c2cccc(-c3cc(C(C)=O)cs3)c2)nc2ccc(C)cn12	none
CCOC(=O)C(NC(=O)CC)(Nc1cc(C)on1)C(F)(F)F (stereo not given)	M4 PAM 34
CCOC(=O)C1CN(S(=O)(=O)c2ccc(C)cc2)C1	M5 PAM 20
O=C(/C=C/c1cccc(O)c1)c1cccnc1	none
COc1ccc(S(=O)(=O)N2CCCCC2C(=O)O)cc1OC (stereo not given)	M5 PAM 21
Cc1ccc(OCC(=O)OCC(=O)Nc2sccc2C(N)=O)cc1C	M5 antag 32
COc1ccc(CN2CCN(Cc3ccc4cc(F)ccc4n3)CC2CCO)c(C)c1C (stereo not given)	none
CCOc1ccc(N/C(N)=N/c2nc(C)cc(C)n2)cc1	M5 antag 39, CHRM4 agonist 50, M4 antag 50
COc1ccccc1OCCCCN1CCN(C(c2ccccc2)c2ccccc2)CC1	M4 antag 63
CC1Nc2ncnc(N3CCOCC3)c2N(Cc2ccc(Cl)cc2)C1=O (stereo not given)	none
